The source of these data is PubChem BioAssay.

Assay [1] has as its target Potassium voltage-gated channel subfamily KQT member 1 (Homo sapiens) (UniProt P51787). The assay can be described thus: KCNQ1 channel current potentiators, confirmation, orthogonal assay for KCNQ1 potentiator project, IonWorks patch clamp, KCNQ1-CHO cells (AID 493184). Conditions: automated patch clamp current, at 10 µM. Put shortly:
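Read-out: Percent current increase versus pre-compound level | Assay system: CHO cells carrying KCNQ1 | Measured by: Automated perforated-patch electrophysiology | Medium: External bath solution at pH 7.4 | Dosing: One dose, 10 µM final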
For orientation: In patch-clamp work, channel activity is measured electrically.

Assay [2] has as its target Potassium voltage-gated channel subfamily E member 1 (Homo sapiens) + Potassium voltage-gated channel subfamily KQT member 1 (Homo sapiens) (UniProt P15382+P51787). As to the kind of experiment: KCNQ1/KCNE1 complex potentiators, confirmation, selectivity assay for KCNQ1 potentiator project, thallium flux, CHO-K1 KCNQ1/E1 cells (AID 493186;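 active = mean duplicate activation above the buffer control mean plus 5 SD of those controls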). The note with it: FluxOR thallium flux, at 10 µM. The essentials:
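Test system: CHO-K1 cells with KCNQ1/E1; dosing: one test concentration; signal: FluxOR Tl+ flux fluorescence, kinetic read; incubation: 90-min dye loading then 20-min compound exposure, both at room temperature; read-out basis: percent of R-L3 effect over buffer; replication: duplicate wells per compound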

Active and inactive are the calls of the source.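 Rule for the calls, unless noted: active = current rise at least 3 SD above the untreated control mean in each of two repeat wells; inactive = the rest.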

Chain of Potassium voltage-gated channel subfamily E member 1 (Homo sapiens) + Potassium voltage-gated channel subfamily KQT member 1 (Homo sapiens) (P51787 whole entry, looked up): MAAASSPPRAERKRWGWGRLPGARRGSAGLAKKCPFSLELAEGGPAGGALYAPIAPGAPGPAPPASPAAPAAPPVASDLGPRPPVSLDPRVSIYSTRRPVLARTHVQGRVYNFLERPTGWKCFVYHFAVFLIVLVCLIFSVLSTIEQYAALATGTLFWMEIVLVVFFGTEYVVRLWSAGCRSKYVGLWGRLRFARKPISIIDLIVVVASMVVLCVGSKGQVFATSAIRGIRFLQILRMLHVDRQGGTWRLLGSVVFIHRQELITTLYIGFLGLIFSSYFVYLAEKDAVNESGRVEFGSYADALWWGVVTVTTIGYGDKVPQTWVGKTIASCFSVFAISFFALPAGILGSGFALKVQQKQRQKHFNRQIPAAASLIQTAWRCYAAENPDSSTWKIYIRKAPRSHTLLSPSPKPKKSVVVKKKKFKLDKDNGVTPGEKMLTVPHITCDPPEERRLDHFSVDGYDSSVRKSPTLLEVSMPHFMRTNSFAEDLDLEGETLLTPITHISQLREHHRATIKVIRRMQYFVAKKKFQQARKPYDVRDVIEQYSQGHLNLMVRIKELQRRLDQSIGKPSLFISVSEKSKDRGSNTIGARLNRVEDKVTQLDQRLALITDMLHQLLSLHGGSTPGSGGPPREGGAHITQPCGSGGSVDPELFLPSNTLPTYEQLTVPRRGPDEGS
Chain of Potassium voltage-gated channel subfamily KQT member 1 (Homo sapiens) (P51787 whole entry, looked up): as above

As to `CN(CCCNC(=O)CCCOc1cc(=O)n(C)c2ccccc12)Cc1ccccc1`, the outcome in assay [1] was inactive. Consider `O=C1C=CC(=O)N1CCNc1ncc(C(F)(F)F)cc1Cl`, for which the result in assay [1] and in assay [2] was inactive. For the compound `CCCCCCCCCC[n+]1cccc2c3ccccc3ccc21`, in assay [1], the outcome was inactive. For `CC(C)NS(=O)(=O)c1ccc(NC(=O)C(C)Oc2ccc(C(=O)c3ccccc3)cc2)cc1` (stereo not drawn), the result in assay [1] and in assay [2] was inactive. Turning to `O=C(Nc1ccnn1C1CCN(Cc2cc3ccccc3[nH]2)CC1)C1CCOC1` (stereo not drawn), the outcome in assay [1] was inactive. Turning to `Cc1ccc2c(c1)C1CN(C)CCC1N2C(=S)NC(=O)c1ccc(Br)cc1` (stereo not drawn), in assay [1], the outcome was inactive. For the compound `CCCCN(CC)CCCNC(=O)c1cc2cc3ccc(C)cc3nc2o1`, the outcome in assay [1] was inactive.

With `Cc1ccc(C(=O)O)cc1N=Cc1cc(Br)cc(Br)c1O`, the outcome in assay [1] was inactive. The same measure, in the same setting: in the case of `COc1ccc(NS(=O)(=O)c2ccc3ccccc3c2)c2ncccc12` it was “inactive”; in that of `CCCc1nc2oc3c(NCCCN(C)C)ncnc3c2c2c1CCCC2`, “inactive”. Turning to `O=C(O)CCCN1C(=O)/C(=C\c2ccc(-c3nc4ccccc4s3)o2)SC1=S`, the outcome in assay [1] and in assay [2] was inactive. As to `COc1cc(C2(c3ccc(O)c(OC)c3)C(=O)Nc3c(C)cc(Br)cc32)ccc1O`, in assay [1], the result was inactive. As for `Cc1cc(C)c2c(=O)n(CC(=O)Nc3cccc(Cl)c3C)sc2n1`, in assay [1], the result was inactive. On the same count and under the same terms, in the case of `CN(C)S(=O)(=O)N1CCC(CCCC2CCN(S(=O)(=O)N(C)C)CC2)CC1` it was “inactive”; in that of `CN(C)CCCN(C(=O)CCc1ccccc1)c1nc2ccc(F)cc2s1`, “inactive”.
